In ChEMBL document CHEMBL1142887, “N-Phenyl-N'-(2-chloroethyl)ureas (CEU) as potential antineoplastic agents. Part 2: role of omega-hydroxyl group in the covalent binding to beta-tubulin” (2007):

How the values were obtained:
HT-29 = assay: Growth inhibition of HT29 cells after 48 hrs; assay type: functional; conditions: Homo sapiens, HT-29, 48 h
Method in brief: (§1)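 NCI screening protocol. Cells in high-glucose DMEM with 5% bovine calf serum preincubated 24 h at 37 °C, 5% CO₂, then exposed 48 h to drug, final 10 to 0.3 µM (DMSO below 0.5%). TCA fixation, sulforhodamine B staining, absorbance at 585 nm against a plate fixed on treatment day to give growth inhibition and GI50. At least two experiments in triplicate.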

M21 = assay: Growth inhibition of M21 cells after 48 hrs; assay type: functional; conditions: Homo sapiens, M21, 48 h; method in brief: as §1
MCF7 = assay: Growth inhibition of MCF7 cells after 48 hrs; assay type: functional; conditions: Homo sapiens, MCF7, 48 h; method in brief: as §1
MDA-MB-231 = assay: Alkylation of beta-tubulin in MDA-MB-231 cells at 5 uM by electrophoretic mobility shift assay after 48 hrs; assay type: cell-based; conditions: Homo sapiens
HT-1080 = assay: Cell cycle arrest by accumulation at G2/M phase in HT1080 cells at 10 uM; assay type: functional, Homo sapiens
Method in brief: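 HT 1080 cells incubated with drug (dissolved in DMSO, 0.5% final DMSO in medium; DMSO control). Cells harvested, fixed in ice-cold ethanol, and 5 × 10⁵ cells per sample stained with propidium iodide 50 µg/mL plus RNase A 40 U/mL for 30 min at room temperature. Flow cytometry gave % apoptotic cells and % G0/G1, S and G2/M populations.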

M21 (human) [1] = assay: Induction of apoptosis in M21 cells at 3 uM
M21 (human) [2] = assay: Induction of apoptosis in M21 cells at 10 uM
M21 (human) [3] = assay: Induction of apoptosis in M21 cells at 25 uM
M21 (human) [4] = assay: Cell cycle arrest by accumulation at S phase in M21 cells at 3 uM
M21 (human) [5] = assay: Cell cycle arrest by accumulation at S phase in M21 cells at 10 uM
M21 (human) [6] = assay: Cell cycle arrest in M21 cells by accumulation at S phase at 25 uM
M21 (human) [7] = assay: Cell cycle arrest by accumulation at G2/M phase in M21 cells at 3 uM
M21 (human) [8] = assay: Cell cycle arrest by accumulation at G0/G1 phase in M21 cells at 3 uM
M21 (human) [9] = assay: Cell cycle arrest in M21 cells by accumulation at G2/M phase at 25 uM
M21 (human) [10] = assay: Cell cycle arrest by accumulation at G0/G1 phase in M21 cells at 10 uM
M21 (human) [11] = assay: Cell cycle arrest in M21 cells by accumulation at G0/G1 phase at 25 uM
M21 (human) [12] = assay: Induction of apoptosis in M21 cells at 4 uM
M21 (human) [13] = assay: Induction of apoptosis in M21 cells at 1.2 uM
M21 (human) [14] = assay: Cell cycle arrest in M21 cells by accumulation at S phase at 4 uM
M21 (human) [15] = assay: Cell cycle arrest in M21 cells by accumulation at S phase at 1.2 uM
M21 (human) [16] = assay: Cell cycle arrest by accumulation at G2/M phase in M21 cells at 4 uM
M21 (human) [17] = assay: Cell cycle arrest in M21 cells by accumulation at G0/G1 phase at 4 uM
M21 (human) [18] = assay: Cell cycle arrest in M21 cells by accumulation at G2/M phase at 1.2 uM
M21 (human) [19] = assay: Cell cycle arrest in M21 cells by accumulation at G0/G1 phase at 1.2 uM

Structure (SMILES): COCCc1cccc(NC(=O)NCCCl)c1
- GI50 (HT-29): 4000 nM
- GI50 (M21): 6000 nM
- GI50 (MCF7): 14000 nM

Structure (SMILES): COc1cccc(NC(=O)NCCCl)c1
- GI50 (HT-29): > 10000 nM
- GI50 (M21): > 10000 nM
- GI50 (MCF7): > 10000 nM

Structure (SMILES): CCCCCCc1cccc(NC(=O)NCCCl)c1
- GI50 (HT-29): 1000 nM
- GI50 (M21): 1000 nM
- GI50 (MCF7): 1000 nM

Structure (SMILES): COCc1cccc(NC(=O)NCCCl)c1
- GI50 (HT-29): > 10000 nM
- GI50 (M21): > 10000 nM
- GI50 (MCF7): > 10000 nM

Structure (SMILES): CCCCCc1cccc(NC(=O)NCCCl)c1
- GI50 (MCF7): 1000 nM
- Activity (MDA-MB-231): 90%
- Activity (HT-1080): 68.06%
- Activity (M21 (human) [1]): 6.16%
- Activity (M21 (human) [2]): 8.59%
- Activity (M21 (human) [3]): 7.84%
- Activity (M21 (human) [4]): 17.75%
- Activity (M21 (human) [5]): 13.28%
- Activity (M21 (human) [6]): 15.23%
- Activity (M21 (human) [7]): 60.78%
- Activity (M21 (human) [8]): 15.06%
- Activity (M21 (human) [9]): 68.48%
- Activity (M21 (human) [10]): 7.85%
- Activity (M21 (human) [11]): 8.75%

Structure (SMILES): CCCCCCCc1cccc(NC(=O)NCCCl)c1
- GI50 (HT-29): 1000 nM
- GI50 (M21): 1000 nM
- GI50 (MCF7): 2000 nM

Structure (SMILES): COCCCc1cccc(NC(=O)NCCCl)c1
- GI50 (HT-29): 4000 nM
- GI50 (M21): 5000 nM
- GI50 (MCF7): > 10000 nM

Structure (SMILES): O=C(NCCCl)Nc1cccc(CCCCCO)c1
- Activity (M21 (human) [12]): 9.83%
- Activity (M21 (human) [2]): 10.71%
- Activity (M21 (human) [13]): 7.58%
- Activity (M21 (human) [14]): 12.12%
- Activity (M21 (human) [5]): 12.11%
- Activity (M21 (human) [15]): 16.65%
- Activity (M21 (human) [16]): 70.24%
- Activity (M21 (human) [17]): 7.57%
- Activity (M21 (human) [18]): 21.82%
- Activity (M21 (human) [10]): 5.9%
- Activity (M21 (human) [19]): 54.35%

Structure (SMILES): COCCCCc1cccc(NC(=O)NCCCl)c1
- GI50 (HT-29): 1000 nM
- GI50 (M21): 2000 nM
- GI50 (MCF7): 3000 nM

Structure (SMILES): COCCCCCc1cccc(NC(=O)NCCCl)c1
- GI50 (MCF7): 1000 nM
- Activity (MDA-MB-231): 81%
- Activity (HT-1080): 68.57%
- Activity (M21 (human) [1]): 8.5%
- Activity (M21 (human) [2]): 9.02%
- Activity (M21 (human) [3]): 8.63%
- Activity (M21 (human) [4]): 19.98%
- Activity (M21 (human) [5]): 14.37%
- Activity (M21 (human) [6]): 13.79%
- Activity (M21 (human) [7]): 40.22%
- Activity (M21 (human) [8]): 31.28%
- Activity (M21 (human) [9]): 70.84%
- Activity (M21 (human) [10]): 7.52%
- Activity (M21 (human) [11]): 6.74%
